UPR CHOP act: activators of apoptotic CHOP UPR arm, primary screen, cell-based, CHO-CHOP luciferase reporter, luminescence, uHTS; UPR activation; percent of tunicamycin response over DMSO baseline; activation, % at 10 µM; 330,000 tested, 0.34% active;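 active means at 10 µM dose, activation of 40% or more, normalized to positive control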
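measured by = luciferase luminescence | assay system = CHO-CHOP cells, stable luciferase reporter of PERK-eIF2a-CHOP signalling | amount = 500 reporter cells seeded per well | timing = 6 h compound exposure at 37 °C after overnight seeding | controls = positive tunicamycin 10 µg/mL, negative DMSO alone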
XBP1 UPR activ: activators of adaptive XBP1 UPR arm, primary screen, cell-based, CHO-XBP1 luciferase reporter, luminescence, uHTS. 330,000 tested, 0.33% active. activation, % at 20 µM. IRE1-XBP1 UPR activation; percent of tunicamycin response, DMSO as zero;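 active means versus positive control, 20 µM dose yields 30% or more activation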
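Material – CHO cell line with stable XBP1 luciferase reporter · Buffer or medium – F12 plus 10% FBS · Compound – single point, 20 µM final compound, 1% DMSO · Schedule – 16-18 h cell attachment at 37 °C, then 6 h compound exposure · Signal – Steady-Glo luminescence read · Benchmarks – high control tunicamycin 10 µg/mL final, low control DMSO vehicle only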
T cruzi repl: inhibitors of intracellular T. cruzi growth, primary screen, luminescence, NIH3T3 host cells; T. cruzi beta-gal in NIH3T3, 90 h; inhibition, % (no concentration beside the values); 300,000 tested, 1.4% active; AID 1885, 2009;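 active means mean inhibition across valid replicates above about 55%, limit read from the data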;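 further: signal also drops with host cell toxicity which is not excluded here; higher percent means less beta-gal luminescence so fewer parasites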
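System: mouse NIH/3T3 fibroblasts infected with β-gal-expressing T. cruzi Tulahuen C4 / Input: NIH/3T3 cells, 5,000 per well / Buffer or medium: Low-serum DMEM with 2% FBS / Probe or stimulus: 5000 reporter trypomastigotes per well / Schedule: ≥90 h infection period, 3 h prior cell attachment / Measured by: GalScreen luminescence, 60 min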
CHOP inh: inhibitors of CHOP promoter induction, primary screen, cell-based, unfolded protein response, luciferase reporter; CHO-K1 CHOP-promoter luciferase, tunicamycin-induced, 15-18 h; inhibition, % at 10 µM; 220,000 tested, 3.8% active;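 active means compounds that reduced the stress-induced luciferase reporter signal by more than about 70% of percent inhibition, limit read from the data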
Dynein transport: inhibitors of GR-EGFP nuclear translocation, primary screen, dynein cargo transport inhibitor project, imaging, high-content, 3617.4 mouse cells. 220,000 tested, 0.47% active. test concentration mostly 20 µM; stimulated with dexamethasone, 1 µM; stronger effect = lower value. z-score, hits read low. AID 1381, 2008;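 active means plate z-score of nuclear minus cytoplasmic receptor signal below a set negative limit, without overly bright fluorescence or cell loss, cut at about -3.5 in these data, passing the limit was not always enough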;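 further: z-score of nuclear minus cytoplasmic ring GR-EGFP intensity difference per well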
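Buffer or medium: Induction medium lacking tetracycline, stripped serum | Also added: Dexamethasone agonist, 1.0 µM final, for 30 min | Timing: 48 h induction, 1 h compound, 30 min dex at 37 °C | Detection: Formaldehyde fixation, Hoechst nuclear stain, 10x automated fluorescence imaging | Measure: Nuclear versus cytoplasmic GR-EGFP signal, averaged per well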
Lmaj promast: Leishmania major promastigote growth inhibition, primary screen; Leishmania major promastigotes, resazurin fluorescence viability; inhibition, % at 10 µM; 200,000 tested, 9% active; in the data active means inhibition above about 50%;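 further: promastigotes grown with compound for 44 hours at 28 °C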
Each line names hits and unclear results; the compound was inactive in the other large screens. The sample as a whole holds a higher share of hits than the screen did.

CCN1CCN(CC(c2ccccc2)c2ccccc2)CC1	none (no result: CHOP inh, Dynein transport, Lmaj promast)
CCOc1ccc(Cl)cc1CNCCc1ccc(F)cc1	Lmaj promast 65
COc1ccc(N/N=C/c2c(O)n(-c3ccc(C)c(C)c3)c(=O)[nH]c2=O)cc1	Lmaj promast 88
COc1cccc2cc(-c3cc(=O)oc4ccc(OC(=O)N(C)C)cc34)oc12	none (no result: CHOP inh, Dynein transport, Lmaj promast)
c1ccc(Cn2ccnc2)cc1	none
Cc1ccc(C(=O)N[C@@H](C)CN2C3=NC[C@@H](Cc4ccccc4)N3C[C@H]2Cc2ccc(O)cc2)cc1Br	Lmaj promast 52
O=C1NC(=O)C(CCc2ccccn2)(Cc2ccc3c(c2)OCO3)C(=O)N1CCc1ccccc1 (centres undefined)	Lmaj promast 98
O=C(c1ccc(N2CC3CC(C2)c2cccc(=O)n2C3)c([N+](=O)[O-])c1)N1CCCCC1 (centres undefined)	Lmaj promast 55
Cc1ccc(S(=O)(=O)c2nc(-c3ccccc3Cl)oc2N(C)C2CCN(C)CC2)cc1	none (no result: T cruzi repl, CHOP inh, Dynein transport, Lmaj promast)
CCCCCSc1cc(OC)c(CCN)cc1OC	Lmaj promast 92
CN1CCN(Cc2ccccc2Sc2ccccc2)CC1	Lmaj promast 100
CSc1ccc(C(=O)C2CCCN(Cc3cccnc3)C2)cc1 (centres undefined)	Lmaj promast 85
O=C(c1cn(Cc2ccccc2F)c2ncccc12)C(F)(F)F	none (no result: CHOP inh, Dynein transport, Lmaj promast)
CS(=N)(=O)CC[C@H](N)C(=O)O (some centres undefined)	none (no result: UPR CHOP act, XBP1 UPR activ, T cruzi repl, Dynein transport, Lmaj promast)
O=C(c1ccc(N2CC3CC(C2)c2cccc(=O)n2C3)c([N+](=O)[O-])c1)N1CCCC1 (centres undefined)	none
CN(C)C(=O)O/N=C(\N)COc1ccc(C(C)(C)C)cc1	none (no result: Lmaj promast)
Nc1ccccc1-[n+]1c(-c2ccccc2)cc(-c2ccccc2)cc1-c1ccccc1	T cruzi repl 61 (no result: Lmaj promast)
CN1CCN(CCOC2c3ccccc3CSc3ccc(Cl)cc32)CC1 (centres undefined)	Lmaj promast 99
NC1CC1c1ccccc1 (centres undefined)	none (no result: UPR CHOP act, XBP1 UPR activ, T cruzi repl, Dynein transport, Lmaj promast)
COc1cc(CC(C)N)c(OC)cc1I (centres undefined)	none (no result: Dynein transport, Lmaj promast)
CC(N)Cc1ccccc1Sc1ccc(O)cc1 (centres undefined)	Lmaj promast 88
c1cncc(C2CCCCN2Cc2ccc3c(c2)OCO3)c1 (centres undefined)	none
Cc1ccc(C(=O)N[C@@H](C)CN2C3=NC[C@H](Cc4ccccc4)N3C[C@H]2Cc2ccc(O)cc2)cc1Br	none (no result: Lmaj promast)
CCN1CCN(C(=O)COc2ccc(S(=O)(=O)NC(C)C)cc2)CC1	none
CC(C)[C@]12O[C@H]1[C@@H]1O[C@]13[C@]1(O[C@H]1C[C@H]1C4=C(CC[C@@]13C)C(=O)OC4)[C@@H]2O	T cruzi repl inconclusive, CHOP inh 103 (no result: UPR CHOP act, XBP1 UPR activ, Dynein transport, Lmaj promast)
Cc1nc2ccccc2c(=O)n1-c1cccc(C(F)(F)F)c1	none (no result: CHOP inh, Dynein transport, Lmaj promast)
C[C@]1(O)CCC2C3CC[C@H]4C[C@@H](OC(=O)CNC(=O)CN)CC[C@]4(C)C3CC[C@@]21C (some centres undefined)	none (no result: T cruzi repl, CHOP inh, Dynein transport, Lmaj promast)
COc1cc(CCN)ccc1O	none (no result: T cruzi repl, Dynein transport, Lmaj promast)
CC(=O)O[C@H]1C(=O)[C@@]2(C)C([C@H](OC(=O)c3ccccc3)[C@]3(O)C[C@H](OC(=O)[C@H](O)[C@@H](NC(=O)Cc4ccccc4)c4ccccc4)C(C)=C1C3(C)C)[C@]1(OC(C)=O)CO[C@@H]1C[C@@H]2O (some centres undefined)	none (no result: CHOP inh, Dynein transport, Lmaj promast)
O=C1CC[C@@]2(O)C3Cc4ccc(O)c5c4C2(CCN3CC2CC2)[C@H]1O5 (some centres undefined)	none (no result: UPR CHOP act, XBP1 UPR activ, T cruzi repl, Dynein transport, Lmaj promast)
Cc1ccc(/C=C2/C(=O)NC(=O)N(Cc3ccc(F)cc3)C2=O)o1	CHOP inh 89 (no result: Lmaj promast)
O=C(c1ccc2c(c1)OCO2)C1CCCN(Cc2ccccn2)C1 (centres undefined)	none
Cc1nn(CC(=O)N2CCC3(CC2)OCCO3)c(=O)c2cc3ccccc3n12	none (no result: CHOP inh, Dynein transport, Lmaj promast)
CN1CCN(Cc2nc3ccccc3c(=O)[nH]2)CC1	none
CCn1nc(-c2ccccc2)nc2c(=O)n(C)c(=O)nc1-2	CHOP inh 108
CC(C)OC(=O)c1c(N)n(Cc2ccco2)c2nc3ccccc3nc12	Lmaj promast 56
CCCCn1c(=O)c(C(=O)Nc2ccccc2S(N)(=O)=O)c(O)c2ccccc21	CHOP inh 77
CCCCCn1c(=O)c(C(=O)Nc2ccccc2C)c(O)c2ccccc21	none (no result: CHOP inh, Dynein transport, Lmaj promast)
Cc1ccccc1Cc1c(C)nc2nc(SCC(=O)N3CCC4(CC3)OCCO4)nn2c1C	Lmaj promast 73
CN(C)C(Cc1ccccc1)C(=O)c1ccccc1 (centres undefined)	none
COCCn1c(O)c(/C=N/NC(=O)CSC(=S)N2CCCC2)c(=O)[nH]c1=S	none (no result: T cruzi repl, CHOP inh, Dynein transport, Lmaj promast)
Cc1ccc2c(c1)C1CN(C)CCC1N2C(=O)c1cn(-c2ccccc2)nc1-c1ccccc1 (centres undefined)	Lmaj promast 53
CN1CC=C(/C=C/c2ccc(-c3ccccc3)cc2)CC1	T cruzi repl 70 (no result: CHOP inh, Dynein transport, Lmaj promast)
CN(C(=O)Oc1cccc2cccnc12)c1ccccc1	none
O=C(Oc1c(Cl)cc(Cl)c2ccccc12)N1CCCCC1	CHOP inh 77 (no result: T cruzi repl)
CC1(CCl)CN1S(=O)(=O)c1ccccc1 (centres undefined)	none (no result: Lmaj promast)
Clc1ccc(C(OCCN2CCCCC2)c2ccccc2)cc1 (centres undefined)	none (no result: T cruzi repl, CHOP inh, Dynein transport, Lmaj promast)
COc1cc(C=C2C(=O)NC(=O)NC2=O)ccc1OS(=O)(=O)c1ccccc1[N+](=O)[O-]	none (no result: CHOP inh, Dynein transport, Lmaj promast)
O=c1c2ccccc2nc(CNc2ccccc2)n1-c1ccccc1	none (no result: Lmaj promast)
COC(=O)C1=CO[C@@H](C)[C@H]2CN3CC[C@]4(C(=O)Nc5ccccc54)[C@@H]3C[C@H]12	none (no result: CHOP inh, Dynein transport, Lmaj promast)
CC(C)(C)c1ccc(C(=O)C2CCCN(Cc3ccon3)C2)cc1 (centres undefined)	Lmaj promast 80
CCCCCCCSc1cc(OC)c(CCN(C)C)cc1OC	Lmaj promast 100
O=C(c1ccccc1)C(CN1CCCC1)c1ccccc1 (centres undefined)	Lmaj promast 100 (no result: UPR CHOP act, XBP1 UPR activ)
CC(C)c1cccc(C(C)C)c1OCCn1ccnc1	Lmaj promast 94
CSc1ccc(C(=O)C2CCCN(Cc3cc4ccccc4[nH]3)C2)cc1 (centres undefined)	CHOP inh 70, Lmaj promast 88
CN1CCN(C(=O)COc2ccc(S(=O)(=O)Nc3ccc(F)cc3)cc2)CC1	T cruzi repl 66 (no result: CHOP inh, Dynein transport, Lmaj promast)

Bioassay records deposited in PubChem BioAssay by several laboratories.
